Common to all, as to assay type: functional
Assay [1] is described as follows: Antioxidant activity assessed as inhibition of Fe3+/ascorbic acid-induced hydroxyl radical formation by measuring DMSO-induced formaldehyde production at 100 uM after 30 mins relative to control. The procedure, abridged:
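Hydroxyl radicals were generated by Fe3+/ascorbic acid in 50 mM phosphate buffer, pH 7.4, containing 0.1 mM EDTA and 33 mM DMSO, with compounds at 0.1 mM. Radical yield was measured as formaldehyde formed from DMSO oxidation, determined by the Nash method.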

Assay [2] relates to Radical scavenging activity. Description: Antioxidant activity assessed as reduction of DPPH free radical formation at 100 uM after 60 mins relative to control. More on the design: scale not given: the % may be the effect or the level left. An outline of the steps:
(§1)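 Compounds at a final 100 concentration were mixed with the stable radical DPPH, using ethanol as the control solution. Absorbance at 517 nm was read after 20 and 60 min at room temperature. Each assay was run at least in triplicate.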

A short description of assay [3]: Antioxidant activity assessed as inhibition of AAPH-induced linoleic acid peroxidation at 100 uM by UV spectrophotometric analysis relative to control. An outline of the steps:
(§2)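 Linoleic acid dispersion (16 mM stock) in 0.05 M phosphate buffer, pH 7.4, pre-equilibrated at 37 °C. Oxidation was started with AAPH (40 mM stock solution) as radical initiator, with test compound added in DMSO. Conjugated diene hydroperoxide formation was followed as the rise in absorbance at 234 nm at 37 °C. The control contained the same level of DMSO without antioxidant.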

Assay [4] relates to Radical scavenging activity. Kind of assay: Antioxidant activity assessed as reduction of DPPH free radical formation at 100 uM after 20 mins relative to control. More on the design: scale not given: the % may be the effect or the level left. An outline of the steps:
as §1
(In general: DPPH is a stable violet radical that fades when it is reduced.)

Assay [5] in a line: Antioxidant activity assessed as inhibition of AAPH-induced linoleic acid peroxidation by UV spectrophotometric analysis. An outline of the steps: as §2

Active and inactive are the calls of the source. No cut-off for these calls is given here.

The source of these data is ChEMBL document CHEMBL3259725, “Synthesis of stable aromatic and heteroaromatic sulfonyl-amidoximes and evaluation of their antioxidant and lipid peroxidation activity” (Eur J Med Chem, 2014).

By inhibition is commonly meant how much of the control response was suppressed. As for `N=C(NOS(=O)(=O)c1ccccc1)c1ccncc1`, the inhibition is 44% in assay [1] and 22% in assay [3]. Moreover, the Activity in assay [2] came out at 11%; in assay [4] it was 2%.
In the same order, the values of `N/C(=N\O)c1cccnc1` are 60%, “inactive”, 15% and 12%.
As usually defined, the IC50 is the concentration that gives 50% inhibition. Take `Cc1c(C)c2c(c(C)c1O)CCC(C)(C(=O)O)O2` (stereo unspecified) [TROLOX]: the inhibition in assay [1] was determined as 88%. Also, the IC50 in assay [5] worked out at 55 µM.
In the case of `CCCCCCCCCCCCCCCCS(=O)(=O)O/N=C(\N)c1ccccn1`, the inhibition result in assay [1] is “inactive”. Besides, the Activity in assay [2] was 1%; in assay [4], 4%. In assay [3], the inhibition amounted to 21%.
For the compound `Cc1ccc(S(=O)(=O)O/N=C(\N)c2ccccn2)cc1`, the inhibition in assay [1] is 72%. Besides, the Activity in assay [2] is 4%; in assay [4] it was 5%. Besides, the IC50 in assay [5] came to 80 µM.
Regarding `CCCS(=O)(=O)O/N=C(\N)c1ccccn1`, in assay [1], the inhibition was determined as 83%. The Activity in assay [2] amounted to 1%; in assay [4] it was 6%. Also, the inhibition result in assay [3] was “inactive”.
The like results for `N/C(=N\O)c1ccc([N+](=O)[O-])cc1` were, in that order, 85%, 4%, 3% and 41%.
The like results for `CCCCCCCCCCCCCCCCS(=O)(=O)O/N=C(\N)c1ccc([N+](=O)[O-])cc1` were, in that order, 100%, 24%, 21% and 3%.
Consider `Cc1ccc(S(=O)(=O)O/N=C(\N)c2ccncc2)cc1`, for which, in assay [1], the inhibition worked out at 32%. Further, the result in assay [2] and in assay [4] was inactive. In assay [3], the inhibition result was “inactive”.
For `CCCS(=O)(=O)O/N=C(\N)c1cccnc1`, the inhibition in assay [1] is 63%; in assay [3], 16%. In addition, the Activity in assay [2] turned out to be 27%; in assay [4], 23%.
Consider `N/C(=N\OS(=O)(=O)c1ccc([N+](=O)[O-])cc1)c1ccc([N+](=O)[O-])cc1`, for which, in assay [1], the inhibition entry is “inactive”. Moreover, the Activity was 38% in assay [2] and 34% in assay [4]. Besides, the half-maximal inhibitory concentration (IC50) in assay [5] stood at 66.5 µM.
For the compound `CCCCCCCCCCS(=O)(=O)O/N=C(\N)c1ccc([N+](=O)[O-])cc1`, the inhibition in assay [1] was determined as 48%. The Activity in assay [2] is 12%; in assay [4], 3%. Moreover, in assay [3], the inhibition entry was “inactive”.
In the same order, the values of `Cc1ccc(S(=O)(=O)O/N=C(\N)c2ccc([N+](=O)[O-])cc2)cc1` are 78%, 11%, 10% and 25%.
For `CCCCCCCCCCCCCCCCS(=O)(=O)O/N=C(\N)c1cccnc1`, in assay [1], the inhibition was 69%. The Activity in assay [2] is 16%; in assay [4], 7%. The half-maximal inhibitory concentration (IC50) in assay [5] worked out at 70 µM.
Regarding `CCCCCCCCCCS(=O)(=O)O/N=C(\N)c1cccnc1`, the inhibition in assay [1] was found to be 72%; in assay [3] it was 33%. In addition, the values for the Activity in assay [2] and in assay [4] were 24% and 20%, respectively.
The like results for `Cc1ccc(S(=O)(=O)O/N=C(\N)c2cccnc2)cc1` were, in that order, 95%, 43%, 41% and 34%.
The like results for `N/C(=N\O)c1ccccn1` were, in that order, 81%, “inactive”, 14% and 11%.
The like results for `CCCCCCCCCCS(=O)(=O)O/N=C(\N)c1ccccn1` were, in that order, 79%, 46%, 10% and 11%.
Regarding `CCCCCCCCCCCCCCCCS(=O)(=O)O/N=C(\N)c1ccncc1`, the inhibition result in assay [1] was “inactive”. Also, the Activity in assay [2] came to 21%; in assay [4] it was 14%. In assay [3], the inhibition was determined as 12%.
In the same order, the values of `N=C(NOS(=O)(=O)c1ccccc1)c1cccnc1` are 28%, 25%, 24% and 21%.
With `N=C(NOS(=O)(=O)c1ccccc1)c1ccccn1`, the inhibition in assay [1] is 32%; in assay [3], 30%. The result in assay [2] was inactive. In addition, the Activity in assay [4] came out at 4%.
As to `CCCS(=O)(=O)O/N=C(\N)c1ccncc1`, in assay [1], the inhibition turned out to be 66%. For the same compound, the Activity in assay [2] amounted to 4%. Moreover, the inhibition result in assay [3] is “inactive”. Besides, the result in assay [4] was inactive.
Consider `N/C(=N\OS(=O)(=O)c1ccc([N+](=O)[O-])cc1)c1cccnc1`, for which the inhibition in assay [1] turned out to be 18%. Also, the Activity in assay [2] stood at 11%; in assay [4] it was 8%. Further, in assay [5], the IC50 stood at 85 µM.
`NC(=NO)c1ccncc1`: the inhibition in assay [1] worked out at 87%. The Activity in assay [2] turned out to be 7%; in assay [4], 3%. In assay [3], the inhibition result is “inactive”.
On to `CC(Cc1ccc(O)c(O)c1)C(C)Cc1ccc(O)c(O)c1` (stereo unspecified), for which the Activity amounted to 81% in assay [2] and 77% in assay [4].
As to `N/C(=N\OS(=O)(=O)c1ccccc1)c1ccc([N+](=O)[O-])cc1`, the results for the inhibition in assay [1] and in assay [3] were 34% and 5%, respectively. For the same compound, the Activity in assay [2] was determined as 8.4%; in assay [4], 4%.
`N/C(=N\OS(=O)(=O)c1ccc([N+](=O)[O-])cc1)c1ccccn1`: the inhibition in assay [1] was determined as 98%. For the same compound, the Activity in assay [2] and in assay [4] was 32% in each case. Also, the IC50 in assay [5] was 72 µM.
With `NC(=NOS(=O)(=O)c1ccc([N+](=O)[O-])cc1)c1ccncc1`, the inhibition in assay [1] was 0%; in assay [3], 49%. The Activity was 20% in assay [2] and 13% in assay [4].
The like results for `CCCCCCCCCCS(=O)(=O)O/N=C(\N)c1ccncc1` were, in that order, 70%, 28%, 21% and 14%.
The like results for `CCCS(=O)(=O)O/N=C(\N)c1ccc([N+](=O)[O-])cc1` were, in that order, 75%, 22%, 19% and 10%.
